Laboratory results: ChEMBL document CHEMBL1138079 (J Med Chem, 2006)

Key:
nitroreductase = assay: (§1) Half life in phosphate buffer at pH 7 at 37 degC assessed as reduction by Escherichia coli nitroreductase by NR assay; type: ADME; settings: Escherichia coli, Escherichia coli nitroreductase in phosphate buffer
Method in brief: (§2)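 Substrate at 0.2 mM with 1 mM NADH in 10 mM sodium phosphate buffer, pH 7.0, at 37 °C. Reaction started by adding 1.8 µg E. coli nitroreductase; 2 mM cysteine added for one compound. Aliquots taken at intervals, quenched with acetonitrile, frozen, then analysed by HPLC. Half-life calculated from substrate disappearance.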

V79 [1] = assay: Antiproliferative activity against chinese hamster V79 cells after 72 hrs; type: functional, cell-based, Cricetulus griseus
Method in brief: (§3)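 V79 Chinese hamster fibroblasts: NTR⁺ cells stably transfected with a bicistronic NTR/puromycin-resistance vector and kept under puromycin selection; vector-only NTR⁻ controls. Seeded 1000 cells/well, recovered 24 h, then exposed to serially diluted drug for 3 days at 37 °C, initially up to 100 µM. SRB stain read at 570 nm. IC50 interpolated; ratio is NTR⁻/NTR⁺ IC50.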

V79 [2] = assay: Antiproliferative activity against NTR expressing chinese hamster V79 cells after 72 hrs; type: functional, cell-based, Cricetulus griseus; method in brief: as §3
V79 [3] = assay: Ratio for antiproliferative activity against NTR- V79 cells to NTR+ V79 cells after 72 hrs; type: functional, Cricetulus griseus; method in brief: as §3
SK-OV-3 [4] = assay: Ratio for antiproliferative activity against NTR- SKOV3 cells to NTR+ SKOV3 cells after 18 hrs; type: functional, Homo sapiens
Method in brief: (§4)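 SKOV3 ovarian carcinoma cells stably transduced with a retroviral NTR vector and selected with 1 mg/mL G418, compared with parental SKOV3. Plated at 20 000 cells/well and allowed to adhere 24 h. Prodrug range given for 18 h, then replaced with drug-free medium. MTT survival read 2 days later. Ratio is NTR⁻/NTR⁺ IC50.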

[5] = as §1; type: ADME; settings: buffer; method in brief: as §2
SK-OV-3 [6] = assay: Antiproliferative activity against human SKOV3 cells infected with 100 pfu/cell retrovirus after 18 hrs; type: functional, cell-based
SK-OV-3 [7] = assay: Antiproliferative activity against NTR expressing human SKOV3 cells […] after 18 hrs; type: functional, cell-based
SK-OV-3 [8] = assay: Ratio for antiproliferative activity against NTR- SKOV3 cells to NTR+ SKOV3 cells infected with 100 pfu/cell retrovirus after 18 hrs; type: functional, Homo sapiens
SK-OV-3 [9] = assay: Antiproliferative activity against human SKOV3 cells after 18 hrs; type: functional, cell-based; method in brief: as §4
SK-OV-3 [10] = assay: Antiproliferative activity against NTR expressing human SKOV3 cells after 18 hrs; type: functional, cell-based; method in brief: as §4
V79 [11] = assay: Antiproliferative activity against chinese hamster V79 cells after 1 hr; type: functional, cell-based; settings: Cricetulus griseus, V79, 1 h
Method in brief: (§5)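 Same stable NTR⁺ and vector-only NTR⁻ V79 pair, seeded 1000 cells/well and recovered 24 h. Cells exposed to drug for 1 h only, initially up to 100 µM, then given drug-free medium. SRB viability was read 3 days after drug addition. IC50 is the concentration giving 50% of control cell number; ratio is NTR⁻/NTR⁺.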

V79 [12] = assay: Antiproliferative activity against NTR expressing chinese hamster V79 cells after 1 hr; type: functional, cell-based, Cricetulus griseus; method in brief: as §5
V79 [13] = assay: Ratio for antiproliferative activity against NTR- V79 cells to NTR+ V79 cells after 1 hr; type: functional, cell-based, Cricetulus griseus; method in brief: as §5
SK-OV-3 [14] = assay: Antiproliferative activity against human SKOV3 cells infected with 10 pfu/cell retrovirus after 18 hrs; type: functional, cell-based; settings: SK-OV-3, 18 h
SK-OV-3 [15] = assay: Ratio for antiproliferative activity against NTR- SKOV3 cells to NTR+ SKOV3 cells infected with 10 pfu/cell retrovirus after 18 hrs; type: functional, Homo sapiens

| SMILES | half-life (nitroreductase) [min] | IC50 (V79 [1]; Cricetulus griseus, V79, 72 h) [µM] | IC50 (V79 [2]; v79) [µM] | Ratio (V79 [3]) | Ratio (SK-OV-3 [4]) | T1/2 [5] [min] | IC50 (V79 [2]; Cricetulus griseus, V79, 72 h) [µM] | IC50 (SK-OV-3 [6]; Homo sapiens, SK-OV-3, 18 h) [µM] | IC50 (SK-OV-3 [7]; sk-ov-3) [µM] | Ratio (SK-OV-3 [8]) | IC50 (SK-OV-3 [9]; Homo sapiens, SK-OV-3, 18 h) [µM] | IC50 (V79 [11]) [µM] | IC50 (V79 [12]; Cricetulus griseus, V79, 1 h) [µM] | Ratio (V79 [13]) | IC50 (SK-OV-3 [10]; Homo sapiens, SK-OV-3, 18 h) [µM] | other results |
| --- | --- | --- | --- | --- | --- | --- | --- | --- | --- | --- | --- | --- | --- | --- | --- | --- |
| O=[N+]([O-])c1ccc(C2CCNP(=O)(N(CCCl)CCCl)N2)cc1 (racemic; cis) | 6.4 | 56.8 | 4.6 | 12 |  |  |  |  |  |  |  |  |  |  |  |  |
| O=[N+]([O-])c1ccc(C2CCOP(=O)(N(CCCl)CCCl)N2)cc1 (racemic; trans) |  | > 100 |  | >1.9 | >4.8 | 2.9 | 51.5 | > 1000 | 220 | >4.5 | > 1000 |  |  |  |  | IC50 (SK-OV-3 [10]; sk-ov-3): 210 µM |
| O=[N+]([O-])c1ccc(C2CCOP(=O)(N(CCCl)CCCl)N2)cc1 (racemic; cis) |  |  | 45.3 | >2.2 | >1.9 | 11.9 |  |  | 530 | >1.9 |  |  |  |  |  | IC50 (SK-OV-3 [10]; sk-ov-3): 530 µM |
| NP(=O)(OCc1ccc([N+](=O)[O-])cc1)N(CCCl)CCCl (racemic) | 2.3 | 67 |  | 170000 | >5600 |  | 0.0004 | > 1000 |  | >830 | > 890 | > 100 | 0.01 | >10000 | 0.16 | IC50 (SK-OV-3 [14]): > 1000 µM; Ratio (SK-OV-3 [15]): >160 |
| O=[N+]([O-])c1ccc(C2CCNP(=O)(N(CCCl)CCCl)O2)cc1 (racemic; trans) | 3.9 | 608 |  | 23000 | 270 |  | 0.027 | > 1000 |  | >200 | 570 | > 100 | 0.17 | >590 | 2.1 | IC50 (SK-OV-3 [7]; Homo sapiens, SK-OV-3, 18 h): 5 µM |
| O=P1(N(CCCl)CCCl)NC(OO)CCO1 (stereo not given) [PERFOSFAMIDE] |  | 3.1 |  | 1.1 |  |  | 2.7 |  |  |  |  |  |  |  |  |  |
| O=[N+]([O-])c1ccc(C2CCNP(=O)(N(CCCl)CCCl)O2)cc1 (racemic; cis) |  |  | 0.029 | 29000 | >440 | 5.2 |  |  | 4.7 | 150 |  |  |  | >290 |  | IC50 (V79 [1]; v79): 832 µM; IC50 (V79 [12]; v79): 0.34 µM; IC50 (SK-OV-3 [6]; sk-ov-3): 680 µM; IC50 (SK-OV-3 [9]; sk-ov-3): > 930 µM |
| NC(=O)c1cc(N2CC2)c([N+](=O)[O-])cc1[N+](=O)[O-] [TRETAZICAR] | 5 | 254 |  | 7100 | >400 |  | 0.036 | > 1000 |  | >210 | > 790 | > 100 | 0.31 | >320 | 2 | IC50 (SK-OV-3 [14]): 625 µM; Ratio (SK-OV-3 [15]): 12 |
| O=[N+]([O-])c1ccc(C2CCNP(=O)(N(CCCl)CCCl)N2)cc1 (racemic; trans) |  |  | 48.3 | >2.1 |  | 4.2 |  |  |  |  |  |  |  |  |  | IC50 (V79 [1]; v79): > 100 µM |
